Assay outcomes (PubChem BioAssay)
KCNK3 block: human KCNK3 channel inhibition, primary screen; O14649; CHO-KCNK3 thallium flux, FluxOR fluorescence; hits give low values; B-score at 10 µM; 340,000 compounds, 0.84% hits; AID 602410;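 active = B-score under library mean minus 4 SD, starting fluorescence ratio at most library mean plus 5 SD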;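 note: more negative B-score means stronger inhibition of thallium flux through KCNK3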
KCNQ1 pot: human KCNQ1 channel potentiation or activation. CHO-K1 KCNQ1, thallium flux FluxOR fluorescence; hits give high values. B-score at 10 µM. 310,000 compounds, 0.35% hits;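 active = fluorescence ratio B-score, a plate-corrected score, at least three library SD, with initial intensity B-score within 5 SD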
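System: Stable KCNQ1 CHO-K1 line | Incubation: 90 min dye loading and 20 min compound exposure, both at room temperature | Measure: Ratio B score | Medium: Assay buffer for compound exposure, DMSO matched across wells | Compound dosing: Single-concentration screen | Probe or stimulus: K+/Tl+ depolarizing stimulus | Measured by: Kinetic FluxOR fluorescence, 10 s baseline plus 110 s post-stimulus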
KCNK9 inh: inhibitors of human KCNK9 two-pore domain potassium channel. AID 488922. B-score at 10 µM. HEK293 KCNK9, FluxOR thallium flux fluorescence; hits give low values. Q9NPC2. 310,000 compounds, 1.2% hits;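 active = ratio B-score over 3 SD below the library mean, with starting fluorescence within 5 SD of its mean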;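 note: negative B-score means less thallium flux so channel inhibition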
Target sequence (Q9NPC2 whole entry, looked up, the tested form may be a part): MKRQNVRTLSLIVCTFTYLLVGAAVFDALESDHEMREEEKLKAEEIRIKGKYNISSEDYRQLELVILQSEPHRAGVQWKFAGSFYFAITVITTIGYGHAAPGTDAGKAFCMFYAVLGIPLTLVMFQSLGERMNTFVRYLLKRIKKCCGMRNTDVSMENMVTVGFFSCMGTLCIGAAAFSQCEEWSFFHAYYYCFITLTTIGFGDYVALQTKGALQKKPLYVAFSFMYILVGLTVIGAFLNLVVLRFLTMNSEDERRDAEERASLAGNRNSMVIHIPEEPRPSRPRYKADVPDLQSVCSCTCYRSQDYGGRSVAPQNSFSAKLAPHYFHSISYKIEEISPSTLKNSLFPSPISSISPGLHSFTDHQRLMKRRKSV
hERG rescue: compounds protecting human hERG from proarrhythmic drug block | Q12809 | CHO-hERG, FluxOR thallium flux, dofetilide IC70 present | activation (rescue from dofetilide block), less the hit threshold, % at 10 µM | 310,000 compounds, 0.51% hits | AID 1511;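 active = activation above the mean of controls blocked by dofetilide plus 5 SD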;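 note: thallium influx through hERG after potassium depolarization seen as dye fluorescence rise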
Kir21 block: inhibitors of mouse Kir2.1 inward-rectifier potassium channel | AID 1672 | HEK293-Kir2.1, FluxOR thallium flux fluorescence; hits give low values | P35561 | B-score at 10 µM | 310,000 compounds, 0.85% hits;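 active = fluorescence ratio B-score at or below minus 3 SD of library scores, with starting-brightness B-score within 2 SD, cut at about -4.2 in these data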;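 note: channel flux triggered by added potassium and thallium sulfate stimulus; B-score of peak minus minimum fluorescence over baseline after thallium stimulus; more negative B-score means stronger Kir2.1 block with less thallium influx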
KCNQ1 inh: human KCNQ1 channel inhibition; P51787; CHO-K1 KCNQ1, FluxOR thallium flux fluorescence; hits give high values; B-score at 10 µM; 310,000 compounds, 1.3% hits;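 active = compounds whose thallium flux B-score, printed positive for inhibition, exceeds three library SD while starting fluorescence stays within three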;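 note: channel opened by potassium depolarization with thallium stimulus after 20 min compound exposure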
KCNK9 block conf: confirmation of human KCNK9 potassium channel inhibitors | HEK293 KCNK9 cells, FluxOR thallium flux fluorescence | 4,900 compounds, 43% hits | shares compounds with KCNK9 inh | inhibition, % at 10 µM | AID 492992;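 active = thallium signal inhibited by more than 5 SD of the compound-free buffer control wells, on both duplicate plates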;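 note: 0% = assay buffer control wells without compound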
Kir21 sel: tests whether KCNK9 modulators also affect mouse Kir2.1 | shares compounds with KCNK9 inh | Kir2.1 cells, FluxOR thallium flux fluorescence | inhibition, % at 10 µM | 4,900 compounds, 4% hits | AID 492993;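 active = thallium signal drop more than 5 SD beyond the mean of the no-compound control wells, seen in both duplicate plates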;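 note: signal is fluorescence rise after thallium addition divided by baseline fluorescence; plate controls were assay buffer only for no effect and full block by chlorpromazine control for full effect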
KCNK9 uninduced: second check of KCNK9 modulator effects in non-induced HEK293 cells; shares compounds with KCNK9 inh; FluxOR thallium flux; inhibition, % at 10 µM; 4,900 compounds, 40% hits;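 active = thallium signal drop beyond 5 SD of the untreated control mean, on both duplicate plates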;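 note: plate controls were buffer only IC0 wells for no effect and SID17386958 at its maximal inhibitory level for full effect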
* hit, by the source's call; i = inactive; x = no result shown. Hits are enriched below; roughly 3.8% of the tested compounds scored in any of these assays.

SMILES	KCNK3 block	KCNQ1 pot	KCNK9 inh	hERG rescue	Kir21 block	KCNQ1 inh	KCNK9 block conf	Kir21 sel	KCNK9 uninduced
COC(=O)C1=C(C(=O)OC)[C@@H]2N(Cc3ccccc3)c3ccccc3[C@@]23C[C@@H](C(=O)OC)N(C(C)=O)C3=N1	i	i	i	-1.5	-0.16	i	x	x	x
C=CCn1c(SCC(=O)N(CC)c2c(N)n(Cc3ccccc3)c(=O)[nH]c2=O)nnc1-c1ccccc1OC	i	x	x	x	x	x	x	x	x
COc1ccc(S(=O)(=O)N2CCOC2CNC(=O)C(=O)NCCc2c[nH]c3ccccc23)cc1C (centres undefined)	i	i	i	-15.1	0.74	i	x	x	x
COc1ccccc1/C=C/C=N\N1CCN(Cc2ccccc2Cl)CC1	i	i	i	-12.8	1.05	i	i	i	i
COc1ccccc1CNCc1ccc(C)cc1	i	i	i	-6.3	-1.71	i	x	x	x
Nn1c(SCC(=O)Nc2ccc(N3CCOCC3)cc2)nnc1-c1cccc(F)c1	i	x	x	x	x	x	x	x	x
COc1ccc(Br)cc1S(=O)(=O)N1CCOCC1	i	i	i	-2.2	0.05	i	x	x	x
COc1ccc(/C=C2\SC(=S)N(CCC(=O)Nc3ccccc3C(=O)O)C2=O)cc1	i	i	i	-0.7	-0.16	i	i	i	i
CCc1cccc(Nc2cnn(C34C[C@@H]5C[C@@H](CC(CC(=O)O)(C5)C3)C4)c(=O)c2Cl)c1	i	i	i	-9.6	-0.13	i	x	x	x
CC(C)(C)c1ccc(OCCC(=O)OCC(=O)NC(=O)NC2CCCC2)cc1	i	i	-9.78*	-11.0	0.53	i	i	i	i
c1csc(C(c2nnnn2C2CCCCC2)N2CCCC3(CCCCC3)C2)c1 (centres undefined)	i	i	i	-12.8	0.16	i	x	x	x
COc1ccc(C2CC(c3ccccc3)=NN2C(=O)COC(=O)C2(C)CC2(Cl)Cl)cc1 (centres undefined)	i	i	i	-9.6	1.51	i	i	i	i
CCOc1ncccc1C(=O)OCC(=O)N(CC(C)C)C1CCS(=O)(=O)C1 (centres undefined)	i	i	i	-4.1	1.83	i	x	x	x
O=C1ON=C(c2ccccc2)/C1=C/c1ccccc1	i	i	i	-7.5	0.55	i	x	x	x
CCC(=O)NC(=S)NNC(=O)c1ccc(O)cc1	i	i	-8.22*	-5.5	-0.84	i	i	i	27.0%*
COc1ccccc1NC(=O)C(C)N(C)CC(=O)Nc1cccc2ccccc12 (centres undefined)	i	x	x	x	x	x	x	x	x
COc1cc(C(CCN2CCN(c3ccccc3)CC2)c2c(OC)cc(OC)c3c(C)cc(=O)oc23)cc(OC)c1OC (centres undefined)	i	i	i	-13.9	-0.05	i	i	i	i
Cc1ccn(-c2ccc(NC(=O)c3cccs3)cc2)n1	i	i	i	-6.1	0.87	i	x	x	x
Cc1cccc(NC(=O)CN2CCc3cc4c(cc3C2)OCCCO4)c1	i	i	i	-7.5	0.45	i	i	i	i
COc1ccccc1N1CCN(/N=C/C=C/c2ccccc2[N+](=O)[O-])CC1	i	i	i	-2.5	-1.68	i	i	i	i
O=C(C1=C(O)C(=O)N(CC2CCCO2)C1c1cccc(Cl)c1)c1ccco1 (centres undefined)	i	i	i	-0.8	0.64	i	x	x	x
CCOC(=O)C1=C(c2ccccc2)NC(=O)NC1c1ccc(OC)cc1 (centres undefined)	i	i	i	0.0	0.31	i	x	x	x
COc1ccc2cc(C(=O)C3CCCN(Cc4cccc(C)n4)C3)ccc2c1 (centres undefined)	i	i	i	-9.6	-2.45	i	x	x	x
CN(C)c1c([N+](=O)[O-])cc(N2C(=O)C=CC2=O)cc1[N+](=O)[O-]	i	x	x	x	x	x	x	x	x
O=C(Nc1ccc(OC(F)F)c(Cl)c1)C(c1ccccc1)c1ccccc1	i	i	-10.5*	-16.1	-0.75	i	25.0%*	i	41.0%*
SMILES	KCNK3 block	KCNQ1 pot	KCNK9 inh	hERG rescue	Kir21 block	KCNQ1 inh	KCNK9 block conf	Kir21 sel	KCNK9 uninduced
C(=N\N1CCN(Cc2cccc3ccccc23)CC1)/c1cccs1	i	i	i	-3.7	0.69	i	i	i	i
COC(=O)c1ccc([N+](=O)[O-])cc1N1C(=O)C2C3CCC(C3)C2C1=O (centres undefined)	i	i	i	-7.5	-0.32	i	x	x	x
CC1(C)Oc2ccc3ccc(=O)oc3c2/C(=C/NC2CCCCC2)C1=O	i	i	-10.7*	-8.0	0.63	8*	35.0%*	i	34.5%*
CC(O)CNCCNCc1c(OCc2ccccc2)ccc2ccccc12 (centres undefined)	i	i	i	-14.1	-4.08	i	x	x	x
O=C(c1ccc([N+](=O)[O-])cc1)N1CCN(C2=NS(=O)(=O)c3ccccc32)CC1	i	i	i	-6.5	0.88	i	x	x	x
O=C(COC(=O)c1c2c(nc3ccccc13)CCCCC2)c1ccc(Cl)s1	i	i	-13.1*	-5.4	-0.75	i	46.0%*	i	i
CCOC(=O)C1CCN(C(=O)c2oc3ccc(S(=O)(=O)N4CC(C)CC(C)C4)cc3c2C)CC1 (centres undefined)	i	i	i	-5.8	0.41	i	i	i	i
Cc1cccc(C)c1NC(=O)CN1C(=O)NC(C)(C2CC2)C1=O (centres undefined)	i	x	x	x	x	x	x	x	x
Cc1ccc(SCCNC(=S)Nc2cc(C)ccc2C)cc1	i	i	i	-11.1	-2.18	i	x	x	x
CC(C)=CCc1c2c(c(O)c3c(=O)c4c(oc13)-c1cc(O)c(O)cc1OC4C=C(C)C)C=CC(C)(C)O2 (centres undefined)	x	i	i	-5.9	1.29	i	x	x	x
O=C(O)/C=C/C(O)c1ccc(Cl)cc1 (centres undefined)	i	x	x	x	x	x	x	x	x
Cc1ccc(-c2ccc([C@H]3[C@H]4C=CC[C@@H](C)[C@@H]4C(=O)N3Cc3ccccc3)c(F)c2)cc1	i	i	i	-8.8	0.18	i	x	x	x
CC[C@@H]1CC=C[C@H]2[C@H]1C(=O)N(Cc1ccccc1)[C@H]2c1ccc(C(F)(F)F)cc1	i	i	-8.45*	-13.2	0.6	i	50.5%*	i	47.5%*
CC1CCN(C(=O)CN2C(=O)C(=O)N(C)C2=O)c2ccccc2S1 (centres undefined)	i	x	x	x	x	x	x	x	x
O=C(NC1C2CCCC1CN(C1CC1)C2)c1ccc(Cl)cc1 (centres undefined)	i	i	i	-7.1	0.01	i	x	x	x
